Measurements taken from ChEMBL document CHEMBL4261484, “Design, synthesis and anticonvulsant-analgesic activity of new N-[(phenoxy)alkyl]- and N-[(phenoxy)ethoxyethyl]aminoalkanols” (Medchemcomm, 2017).
Active and inactive are the calls of the source.

What was measured:
[1] = system: Mus musculus; test: Toxicity in mouse assessed as effect on spontaneous activity at 69 mg/kg, ip measured for 30 mins by photoresistor actometer relative to control; assay type: organism-based; settings: in vivo, 0.5 h
How it was run: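 Mice dosed ip; locomotor activity by photoresistor actometers counting light-beam interruptions. Each mouse was habituated 30 min in a cage, then crossings were counted over a 30 min session. Data are mean ± SEM and % change vs control; unpaired t test.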

[2] = system: Mus musculus; test: Anticonvulsant activity in mouse assessed as protection against maximal electroshock-induced seizures at 100 mg/kg, ip; assay type: functional, organism-based
How it was run: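 Mice dosed ip; maximal seizures induced by auricular electroshock (25 mA, 500 V, 50 Hz, 0.2 s). Endpoint: hind-limb tonic extension; animals without it scored protected. Read-out is number protected over number tested.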

[3] = system: Mus musculus; test: Toxicity in mouse at 80 mg/kg, ip measured during maximal electroshock seizure test; assay type: organism-based; settings: in vivo
[4] = system: Mus musculus; test: Anticonvulsant activity in mouse assessed as current strength required to induce tonic hind-limb extension in 50% of the animals at 30 mg/kg, ip by maximal electroshock seizure threshold test (reference value: 6.05 to 8.13 mA); assay type: functional
[5] = system: SH-SY5Y; test: Potentiation of H2O2-induced cytotoxicity against human SH-SY5Y cells at 10^-5 M after 72 hrs by LDH release assay; assay type: cell-based; settings: 10 µM
How it was run: (§1)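 SH-SY5Y cells in 1% FBS given 10^-8 to 10^-5 M for 72 h, with H2O2 (0.5 mM) added for the last 24 h. LDH released into medium measured at 490 nm and normalized to vehicle cells without H2O2. Dunnett's test after one-way ANOVA.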

[6] = system: Mus musculus; test: Neurotoxicity in mouse assessed as motor impairment by measuring time of escaping from chimney at 69 mg/kg, ip measured for 60 secs (reference value: 8.87 +/- 1.79 secs); assay type: toxicity, organism-based; settings: in vivo, 1 min
How it was run: (§2)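 Mice dosed ip; trained, selected animals placed in a horizontal tube 25 cm long and 2.5 cm in diameter, then tube reversed so mice must climb out backward. Read-outs: escape time (s) ± SEM and % animals losing coordination versus control. Unpaired t test.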

[7] = system: Mus musculus; test: Toxicity in mouse at 60 mg/kg, ip measured during maximal electroshock seizure test; assay type: organism-based; settings: in vivo
[8] = system: Mus musculus; test: Analgesic activity in mouse assessed as decrease in time of paw licking during phase 2 at 69 mg/kg, ip measured for 15 to 30 mins by formalin test relative to control; assay type: functional; design: scale not given: the % may be the effect or the level left
How it was run: (§3)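 Formalin test in mice: 20 μL of 5% formalin injected intraplantarly into the right hind paw. Each mouse was observed alone in a glass beaker for 30 min. Time (s) spent licking or biting the injected paw was recorded at 0–5 min (acute phase) and 15–30 min (inflammatory phase).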

[9] = system: SH-SY5Y; test: Potentiation of H2O2-induced cytotoxicity against human SH-SY5Y cells at 10^-6 to 10^-5 M after 24 hrs by MTT assay; assay type: cell-based
[10] = system: Mus musculus; test: Anticonvulsant activity in mouse assessed as increase in electroconvulsive threshold at 30 mg/kg, ip by maximal electroshock seizure threshold test relative to control; assay type: functional
[11] = system: Mus musculus; test: Toxicity in mouse at 100 mg/kg, ip measured during maximal electroshock seizure test; assay type: organism-based; settings: in vivo
[12] = system: HepG2; test: Cytotoxicity against human HepG2 cells assessed as effect on cell viability at 10 to 250 uM after 24 hrs by neutral red assay; assay type: cell-based; settings: hepg2, 24 h
How it was run: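 HepG2 cells seeded at 5 × 10^4 per well, then after 24 h given medium with 10–250 μM for 24 h. Viability by neutral red staining, OD 570 nm. Results are % of control ± SEM, three independent experiments.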

[13] = Cytotoxicity against mouse CRL-2541 cells assessed as effect on cell viability at 10 to 250 uM after 24 hrs by MTT assay; assay type: cell-based
[14] = system: HepG2; test: Cytotoxicity against human HepG2 cells assessed as effect on cell viability at 10 to 250 uM after 24 hrs by MTT assay; assay type: cell-based; settings: hepg2, 24 h
How it was run: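 HepG2 cells grown in MEM with 10% FBS (37 °C, 5% CO2) and seeded at 1 × 10^4. After overnight culture, exposed to 10–250 μM for 24 h. MTT for 3 h, formazan dissolved, OD 570 nm. Viability is % of control ± SEM from three independent experiments.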

[15] = system: Mus musculus; test: Anticonvulsant activity in mouse assessed as protection against subcutaneous pentylenetetrazole-induced seizures by measuring latency time of tonic seizures at 100 mg/kg, ip measured for 30 mins post pentylenetetrazole challenge at 0.5 hrs after compound dosing (reference value: 562.8 to 614.9 secs); assay type: functional
[16] = system: SH-SY5Y; test: Cytotoxicity against human SH-SY5Y cells 10^-8 to 10^-4 M after 72 hrs by LDH release assay; assay type: cell-based
How it was run: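 SH-SY5Y cells grown in DMEM with 10% FBS, then seeded at 15000 per well in 1% FBS a day ahead. Treated with 10^-8 to 10^-4 M (water-dissolved) for 72 h, with vehicle controls and triton as positive control. LDH in medium read at 490 nm, expressed as % of vehicle-treated cells. Dunnett's test after one-way ANOVA.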

[17] = system: Mus musculus; test: Neurotoxicity in mouse assessed as motor impairment by measuring loss of coordination at 69 mg/kg, ip measured for 60 secs by chimney test relative to control; assay type: toxicity, organism-based; settings: in vivo, 1 min; how it was run: as §2
[18] = system: SH-SY5Y; test: Cytotoxicity against human SH-SY5Y cells 10^-8 to 10^-4 M after 24 hrs by MTT assay; assay type: cell-based
[19] = Protection index, ratio of TD50 for neurotoxicity in ip dosed mouse by rotarod test to ED50 for anticonvulsant activity in mouse by maximal electroshock seizure test; assay type: toxicity, organism-based; settings: in vivo, read-out: Ratio TD50/ED50
[20] = system: Mus musculus; test: Anticonvulsant activity in ip dosed mouse assessed as protection against maximal electroshock-induced seizures; assay type: functional
How it was run: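 Mice were dosed ip. Maximal seizures were induced by auricular electrodes (25 mA, 500 V, 50 Hz, 0.2 s). Absence of hind-limb tonic extension counted as protection. […] Motor impairment was scored on a 10 rpm rotarod, giving TD50 the same way.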

[21] = system: Mus musculus; test: Analgesic activity in mouse assessed as decrease in time of paw licking during phase 1 at 69 mg/kg, ip measured for 5 mins by formalin test relative to control; assay type: functional; design: scale not given: the % may be the effect or the level left; how it was run: as §3
[22] = Neurotoxicity in ip dosed mouse assessed as motor impairment measured for one min by rotarod test; assay type: toxicity, organism-based; settings: in vivo
How it was run: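 Mice trained on an accelerating rotarod, then tested at least 24 h later after ip pretreatment, on a rod turning at 10 rpm. Neurotoxicity was scored as failure to stay on the rod for one minute. Read-out is mice impaired over mice tested.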

[23] = system: Mus musculus; test: Anticonvulsant activity in mouse assessed as protection against subcutaneous pentylenetetrazole-induced seizures at 100 mg/kg, ip measured for 30 mins post pentylenetetrazole challenge at 0.5 hrs after compound dosing relative to control; assay type: functional
[24] = system: SH-SY5Y; test: Potentiation of H2O2-induced cytotoxicity against human SH-SY5Y cells at 10^-8 to 10^-6 M after 72 hrs by LDH release assay; assay type: cell-based; how it was run: as §1

For Cc1cccc(OCCOCCN2CCCC(O)C2)c1C.Cl (centres undefined), the Activity [1] was 14.98%, the Activity [2] was “Active” and the Activity [3] was “Non-Toxic”. The Activity [4] was 13.18 mA, the Activity [5] was “Toxic” and the Time [6] was 4.75 s. The Activity [7] was “Non-Toxic”, the Activity [8] was 64.59% and the Activity [9] was “Toxic”. For the same compound, the Activity [10] was 75.03%, the Activity [11] was “Non-Toxic” and the Activity [12] was “Non-Toxic”. For the same compound, the Activity [13] was “Non-Toxic”, the Activity [14] was “Non-Toxic” and the Time [15] was 564.8 s. For the same compound, the Activity [16] was “Non-Toxic”, the Activity [17] was 0% and the Activity [18] was “Non-Toxic”. It also gave a selectivity ratio [19] of 1.77, an ED50 [20] of 68.7 mg/kg and an Activity [21] of 13.74%. The TD50 at 1 min [22] was 122 mg/kg, the Activity [23] was “inactive” and the Activity [24] was “Non-Toxic”.
